Reference: ChEMBL document CHEMBL1933017, “Synthesis and biological evaluation of some thiazolidinones as antimicrobial agents” (2012)
Values after ≈ are worked out from the molar mass of the structure shown.

Legend:
Staphylococcus aureus [1] = assay: Antibacterial activity against Staphylococcus aureus at 100 ug/disc after 24 hrs by disc diffusion method; format: functional; details: read-out: DIZ
Summary of the method: (§1)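 Paper disc diffusion on autoclaved Mueller-Hinton agar poured 5 mm deep. Agar was swab-inoculated with 10⁵ CFU/mL suspension (0.5 McFarland). Discs 6.25 mm across were soaked in compound solution in DMSO (3.12–100 µg/mL) and plates incubated 24 h at (37 ± 1) °C. Read-out was inhibition zone (mm). DMSO control disc; ciprofloxacin or ketoconazole reference, 100 µg/disc. Mean of three independent experiments.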

Candida albicans [2] = assay: Antifungal activity against Candida albicans after 48 hrs by agar streak dilution method; format: functional
Summary of the method: (§2)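 Fungal MIC by agar streak dilution on Sabouraud dextrose agar, poured 4–5 mm deep. Compound from a DMSO stock (100 μg/mL) was incorporated at serial concentrations of 3.12–100 µg/mL. Plates were inoculated with about 10⁵ CFU/mL of suspension and incubated at (37 ± 1) °C for 48 h. Each value is the mean of three independent experiments.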

Escherichia coli [3] = assay: Antibacterial activity against Escherichia coli after 24 hrs by agar streak dilution method; format: functional
Summary of the method: (§3)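 MIC by agar streak dilution. Graded amounts of DMSO stock (100 μg/mL) were mixed into molten sterile nutrient agar and poured 4–5 mm deep. Serial concentrations spanned 3.12–100 µg/mL. Plates were inoculated with about 10⁵ CFU/mL of bacterial suspension and incubated at (37 ± 1) °C for 24 h. Each value is the mean of three independent experiments.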

Aspergillus clavatus [4] = assay: Antifungal activity against Aspergillus clavatus at 100 ug/disc after 24 hrs by disc diffusion method; format: functional; details: read-out: DIZ; summary of the method: as §1
Aspergillus clavatus [5] = assay: Antifungal activity against Aspergillus clavatus after 48 hrs by agar streak dilution method; format: functional; summary of the method: as §2
Pseudomonas aeruginosa [6] = assay: Antibacterial activity against Pseudomonas aeruginosa […] after 24 hrs by agar streak dilution method; format: functional
Salmonella typhi [7] = assay: Antibacterial activity against Salmonella Typhi after 24 hrs by agar streak dilution method; format: functional, Salmonella enterica subsp. enterica serovar Typhi; details: Salmonella enterica
Summary of the method: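 Agar streak dilution: DMSO stock (100 µg/mL) graded into molten sterile nutrient agar, poured 4–5 mm deep and solidified. Plates carry serial dilutions spanning 3.12–100 µg/mL. Applied ~10⁵ CFU/mL suspension, then incubated 24 h at (37 ± 1) °C. MIC read as the lowest inhibitory concentration; each value is the mean of three independent experiments.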

Bacillus cereus [8] = assay: Antibacterial activity against Bacillus cereus at 100 ug/disc after 24 hrs by disc diffusion method; format: functional; details: read-out: DIZ; summary of the method: as §1
Klebsiella pneumoniae [9] = assay: Antibacterial activity against Klebsiella pneumoniae […] after 24 hrs by agar streak dilution method; format: functional
Bacillus cereus [10] = assay: Antibacterial activity against Bacillus cereus after 24 hrs by agar streak dilution method; format: functional; summary of the method: as §3
Proteus vulgaris [11] = assay: Antibacterial activity against Proteus vulgaris at 100 ug/disc after 24 hrs by disc diffusion method; format: functional; details: read-out: DIZ; summary of the method: as §1
Proteus vulgaris [12] = assay: Antibacterial activity against Proteus vulgaris after 24 hrs by agar streak dilution method; format: functional; summary of the method: as §3
Candida albicans [13] = assay: Antifungal activity against Candida albicans at 100 ug/disc after 24 hrs by disc diffusion method; format: functional; details: read-out: DIZ; summary of the method: as §1
Aspergillus niger [14] = assay: Antifungal activity against Aspergillus niger after 48 hrs by agar streak dilution method; format: functional; summary of the method: as §2
Staphylococcus aureus [15] = assay: Antibacterial activity against Staphylococcus aureus after 24 hrs by agar streak dilution method; format: functional; summary of the method: as §3
Shigella flexneri [16] = assay: Antibacterial activity against Shigella flexneri after 24 hrs by agar streak dilution method; format: functional; summary of the method: as §3
Aspergillus fumigatus [17] = assay: Antifungal activity against Aspergillus fumigatus after 48 hrs by agar streak dilution method; format: functional; summary of the method: as §2
Escherichia coli [18] = assay: Antibacterial activity against Escherichia coli at 100 ug/disc after 24 hrs by disc diffusion method; format: functional; details: read-out: DIZ; summary of the method: as §1
Shigella flexneri [19] = assay: Antibacterial activity against Shigella flexneri at 100 ug/disc after 24 hrs by disc diffusion method; format: functional; details: read-out: DIZ; summary of the method: as §1
Klebsiella pneumoniae [20] = assay: Antibacterial activity against Klebsiella pneumoniae at 100 ug/disc after 24 hrs by disc diffusion method; format: functional; details: read-out: DIZ; summary of the method: as §1
Salmonella typhi [21] = assay: Antibacterial activity against Salmonella Typhi at 100 ug/disc after 24 hrs by disc diffusion method; format: functional, Salmonella enterica subsp. enterica serovar Typhi; details: Salmonella enterica, read-out: DIZ
Summary of the method: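 Paper disc diffusion on Mueller-Hinton agar poured 5 mm deep; 10⁵ CFU/mL suspension (0.5 McFarland) swabbed over surface. 6.25 mm filter paper discs soaked in compound in DMSO, incubated 24 h at (37 ± 1) °C; inhibition zone diameter in mm. DMSO disc as blank; ciprofloxacin 100 µg/disc as reference. Mean of three independent experiments.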

Aspergillus fumigatus [22] = assay: Antifungal activity against Aspergillus fumigatus at 100 ug/disc after 24 hrs by disc diffusion method; format: functional; details: read-out: DIZ; summary of the method: as §1
Pseudomonas aeruginosa [23] = assay: Antibacterial activity against Pseudomonas aeruginosa at 100 ug/disc after 24 hrs by disc diffusion method; format: functional; details: read-out: DIZ; summary of the method: as §1
Aspergillus niger [24] = assay: Antifungal activity against Aspergillus niger at 100 ug/disc after 24 hrs by disc diffusion method; format: functional; details: read-out: DIZ; summary of the method: as §1

| Compound | zone of inhibition at 100 µg/disc (Staphylococcus aureus [1]) | MIC (Candida albicans [2]) | MIC (Escherichia coli [3]) | zone of inhibition at 100 µg/disc (Aspergillus clavatus [4]) | MIC (Aspergillus clavatus [5]) | MIC (Pseudomonas aeruginosa [6]) | MIC (Salmonella typhi [7]) | zone of inhibition at 100 µg/disc (Bacillus cereus [8]) | MIC (Klebsiella pneumoniae [9]) | MIC (Bacillus cereus [10]) | zone of inhibition at 100 µg/disc (Proteus vulgaris [11]) | MIC (Proteus vulgaris [12]) | zone of inhibition at 100 µg/disc (Candida albicans [13]) | MIC (Aspergillus niger [14]) | MIC (Staphylococcus aureus [15]) | MIC (Shigella flexneri [16]) | MIC (Aspergillus fumigatus [17]) | zone of inhibition at 100 µg/disc (Escherichia coli [18]) | zone of inhibition at 100 µg/disc (Shigella flexneri [19]) | zone of inhibition at 100 µg/disc (Klebsiella pneumoniae [20]) | further results |
| --- | --- | --- | --- | --- | --- | --- | --- | --- | --- | --- | --- | --- | --- | --- | --- | --- | --- | --- | --- | --- | --- |
| CCN1CCN(CC2SC(c3ccc(OC)c(OC)c3)N(c3ccc(Nc4nc(Oc5cc(=O)n(C)c6ccccc56)nc(N(C)C)n4)cc3)C2=O)CC1 (configuration not stated) | 23 mm | 50 µg/mL (≈ 66.5 µM) | 25 µg/mL (≈ 33.2 µM) | 24 mm | 50 µg/mL (≈ 66.5 µM) | 12.5 µg/mL (≈ 16.6 µM) | 25 µg/mL (≈ 33.2 µM) | 24 mm | 50 µg/mL (≈ 66.5 µM) | 12.5 µg/mL (≈ 16.6 µM) | 23 mm | 50 µg/mL (≈ 66.5 µM) | 23 mm | 100 µg/mL (≈ 133 µM) | 25 µg/mL (≈ 33.2 µM) | 50 µg/mL (≈ 66.5 µM) | 25 µg/mL (≈ 33.2 µM) | 24 mm | 22 mm | 23 mm | zone of inhibition at 100 µg/disc (Salmonella typhi [21]): 25 mm; zone of inhibition at 100 µg/disc (Aspergillus fumigatus [22]): 26 mm; zone of inhibition at 100 µg/disc (Pseudomonas aeruginosa [23]): 24 mm; zone of inhibition at 100 µg/disc (Aspergillus niger [24]): 21 mm |
| CCN1CCN(CC2SC(c3ccc(O)cc3O)N(c3ccc(Nc4nc(Oc5cc(=O)n(C)c6ccccc56)nc(N(C)C)n4)cc3)C2=O)CC1 (configuration not stated) | 15 mm | 100 µg/mL (≈ 138 µM) | 100 µg/mL (≈ 138 µM) | 17 mm | 100 µg/mL (≈ 138 µM) | 100 µg/mL (≈ 138 µM) | 100 µg/mL (≈ 138 µM) | 17 mm | 100 µg/mL (≈ 138 µM) | 100 µg/mL (≈ 138 µM) | 14 mm | 100 µg/mL (≈ 138 µM) | < 10 mm | 100 µg/mL (≈ 138 µM) | 100 µg/mL (≈ 138 µM) | 100 µg/mL (≈ 138 µM) | 100 µg/mL (≈ 138 µM) | 15 mm | 16 mm | 16 mm | zone of inhibition at 100 µg/disc (Salmonella typhi [21]): 14 mm; zone of inhibition at 100 µg/disc (Aspergillus fumigatus [22]): 15 mm; zone of inhibition at 100 µg/disc (Pseudomonas aeruginosa [23]): 17 mm; zone of inhibition at 100 µg/disc (Aspergillus niger [24]): 11 mm |
| CCN1CCN(CC2SC(c3cccc(O)c3O)N(c3ccc(Nc4nc(Oc5cc(=O)n(C)c6ccccc56)nc(N(C)C)n4)cc3)C2=O)CC1 (configuration not stated) | < 10 mm | 100 µg/mL (≈ 138 µM) | 100 µg/mL (≈ 138 µM) | 12 mm | 100 µg/mL (≈ 138 µM) | 100 µg/mL (≈ 138 µM) | 100 µg/mL (≈ 138 µM) | 12 mm | 100 µg/mL (≈ 138 µM) | 100 µg/mL (≈ 138 µM) | 13 mm | 100 µg/mL (≈ 138 µM) | < 10 mm | 100 µg/mL (≈ 138 µM) | 100 µg/mL (≈ 138 µM) | 100 µg/mL (≈ 138 µM) | 100 µg/mL (≈ 138 µM) | < 10 mm | < 10 mm | 16 mm | zone of inhibition at 100 µg/disc (Salmonella typhi [21]): 14 mm; zone of inhibition at 100 µg/disc (Aspergillus fumigatus [22]): 13 mm; zone of inhibition at 100 µg/disc (Pseudomonas aeruginosa [23]): 11 mm; zone of inhibition at 100 µg/disc (Aspergillus niger [24]): < 10 mm |
